Assay results from different studies.
Compare with care: the assays were run in different laboratories.
Matrix: plasma

| Compound | test system | conditions | AUC(0-t) |
| --- | --- | --- | --- |
| CCCCC1=NC2(CCCC2)C(=O)N1Cc1ccc(-c2ccccc2S(=O)(=O)Nc2noc(C)c2C)c(COCC)c1 | human | oral, 800 mg, single dose, fed, healthy volunteers, tablet | 169000 ng·h/mL |
| CC(C)c1nc(N(C)S(C)(=O)=O)nc(-c2ccc(F)cc2)c1/C=C/[C@@H](O)C[C@@H](O)CC(=O)O | human | oral, 20 mg | 48.6 ng·h/mL |
| CC(C)(O)c1ccccc1-c1ccc2[nH]c(/C=C/c3ccc(C(F)(F)F)cc3)nc2c1 | male human | oral, 120 mg, single dose, fasted, healthy volunteers | 13100 ng·h/mL |
| COCCOc1cnc2ccn([C@H](C)c3nnc4c(F)cc(-c5cnn(C)c5)cn34)c(=O)c2c1 | human | oral, 150 mg, multiple doses, once daily, patients | 31900 ng·h/mL |
| CNC(=O)c1ccccc1Sc1ccc2c(/C=C/c3ccccn3)n[nH]c2c1 | human | oral, 5 mg, single dose, fasted, healthy volunteers | 194 ng·h/mL |
| Nc1cc(C(F)(F)F)c(-c2cc(N3CCOCC3)nc(N3CCOCC3)n2)cn1 | human | oral, 25 mg/day, patients | 2060 ng·h/mL |
| Oc1cc(O)c2c(c1)O[C@@H](c1ccc(O)c(O)c1)[C@@H](O)C2 | human | oral, 100 mg, single dose | 14.2 ng·h/mL |
| CC(C)n1cc(C#N)c2cc(-n3cc(C(=O)O)cn3)ccc21 | human | oral, 25 mg, single dose, fasted, healthy volunteers | 5010 ng·h/mL |
| COc1cc(N2CCC(N3CCN(C)CC3)CC2)ccc1Nc1ncnc(Nc2ccccc2S(=O)(=O)C(C)C)n1 | human | oral, 325 mg, multiple doses, patients | 23100 ng·h/mL |
| C#Cc1cccc(Nc2ncnc3cc(OCCOC)c(OCCOC)cc23)c1 | human | oral, 50 mg, patients | 12.5 µM·h |
| C[C@@H](Nc1cc(F)cc(F)c1)c1cc(C(=O)N(C)C)cc2c(=O)cc(N3CCOCC3)oc12 | human | oral, 180 mg, single dose, patients | 6710 ng·h/mL |
| COC(=O)N[C@@H](C)CNc1nccc(-c2cn(C(C)C)nc2-c2cc(Cl)cc(NS(C)(=O)=O)c2F)n1 | human | oral, 50 mg, single dose | 1900 ng·h/mL |
| COc1ccc(-n2nc(C(N)=O)c3c2C(=O)N(c2ccc(N4CCCCC4=O)cc2)CC3)cc1 | male human | oral, 2.5 mg, single dose | 430 ng·h/mL |
| CCNCCCNC/C=C\CNCCCNCC | human | intravenous, 50 mg, patients, infusion | 79.8 ng·h/mL |
| COc1cc2c(cc1OC)CN(CCc1ccc(NC(=O)c3cc(OC)c(OC)cc3NC(=O)c3cnc4ccccc4c3)cc1)CC2 | human | intravenous, 1.5 mg/kg, patients | 10.5 µM·h |
| CCO[C@H]1CCN(Cc2c(OC)cc(C)c3[nH]ccc23)[C@H](c2ccc(C(=O)O)cc2)C1 | human | oral, 100 mg, multiple doses, twice daily, patients | 11900 ng·h/mL |
| COc1ccc([C@@H]2CN(C(=O)[C@@H](O)CO)C[C@@]2(C)[C@@H](C)O)cc1OC1CN(c2ccc(C)cn2)C1 | human | oral, 0.5 mg, single dose, healthy volunteers | 188 ng·h/mL |
| Cc1nc(NC(=O)N2CCC[C@H]2C(N)=O)sc1-c1ccnc(C(C)(C)C(F)(F)F)c1 | human | oral, 270 mg, patients | 25300 ng·h/mL |
| NS(=O)(=O)c1ccc(NC(=O)Nc2ccc(F)cc2)cc1 | human | oral, 500 mg, multiple doses, once daily | 62200 ng·h/mL |
| O=C(/C=C/c1cccc(S(=O)(=O)Nc2ccccc2)c1)NO | human | intravenous, 2000 mg/m², patients | 85200 ng·h/mL |
| C[C@@]1(c2cc(NC(=O)c3ccc(C#N)cn3)ccc2F)C=CSC(N)=N1 | human | oral, 10 mg, single dose | 1000 ng·h/mL |
| OC[C@H]1O[C@@H](c2ccc(Cl)c(Cc3ccc(O[C@H]4CCOC4)cc3)c2)[C@H](O)[C@@H](O)[C@@H]1O | human | oral, 2.5 mg, single dose | 0.402 µM·h |
| COc1cc2c(Nc3ccc(Br)cc3F)ncnc2cc1OCC1CCN(C)CC1 | human | oral, 85 mg/m², multiple doses, patients | 15500 ng·h/mL |
| CO[C@@H]1[C@H](OC(=O)N2CC(CCN3CCOCC3)C2)CC[C@]2(CO2)[C@H]1[C@@]1(C)O[C@@H]1CC=C(C)C | human | subcutaneous, 0.6 mg, single dose, healthy volunteers | 1.21 ng·h/mL |
| O=C(O)C[C@H](O)C[C@H](O)/C=C/c1c(C2CC2)nc2ccccc2c1-c1ccc(F)cc1 | human | oral, 2 mg, single dose, fed, healthy volunteers, tablet | 292 ng·h/mL |
| FC(F)(F)c1ccc(CNc2ccc(Cc3c[nH]c4ncc(Cl)cc34)cn2)cn1 | human | oral, 1600 mg, multiple doses, patients | 28700 ng·h/mL |
| C[C@@H](Oc1ccc(S(C)(=O)=O)cc1C(=O)N1C[C@@H]2C[C@]2(c2cc(C(F)(F)F)on2)C1)C(F)(F)F | human | oral, 25 mg, fasted | 10.8 µM·h |
| CO[C@H]1CC[C@H](N2C(=O)CNc3ncc(-c4ccc(C(C)(C)O)nc4)nc32)CC1 | human | oral, 7.5 mg, multiple doses, patients | 299 ng·h/mL |
